This note sets out measurements from ChEMBL document CHEMBL4373711, “Development of 3,5-Dinitrophenyl-Containing 1,2,4-Triazoles and Their Trifluoromethyl Analogues as Highly Efficient Antitubercular Agents Inhibiting Decaprenylphosphoryl-β-d-ribofuranose 2'-Oxidase” (J Med Chem, 2019).

The target in data set [1] is T1, Decaprenylphosphoryl-beta-D-ribose oxidase (Mycobacterium tuberculosis (strain ATCC 25618 / H37Rv)) (UniProt P9WJF1).
T1 sequence (whole entry): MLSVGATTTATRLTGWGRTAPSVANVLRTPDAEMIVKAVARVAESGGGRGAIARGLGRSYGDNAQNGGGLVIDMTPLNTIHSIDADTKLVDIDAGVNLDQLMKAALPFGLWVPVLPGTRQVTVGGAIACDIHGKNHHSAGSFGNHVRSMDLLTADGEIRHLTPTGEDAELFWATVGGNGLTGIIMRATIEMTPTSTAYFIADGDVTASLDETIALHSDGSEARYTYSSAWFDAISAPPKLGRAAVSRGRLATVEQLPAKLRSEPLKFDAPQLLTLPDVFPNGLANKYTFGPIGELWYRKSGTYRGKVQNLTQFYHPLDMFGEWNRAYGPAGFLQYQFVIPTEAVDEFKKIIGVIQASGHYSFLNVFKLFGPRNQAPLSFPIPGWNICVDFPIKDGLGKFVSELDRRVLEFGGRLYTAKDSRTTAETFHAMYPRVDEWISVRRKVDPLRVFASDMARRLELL
As to the kind of experiment: Inhibition of DprE1 in Mycobacterium tuberculosis H37Rv assessed as accumulation of trehalose monomycolates at 10 times MIC measured after 24 hrs in presence of [14C]-acetate by TLC-based autoradiography. Put shortly:
(§1)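 M. tuberculosis H37Rv cultures were exposed to compound at final 10× or 100× MIC, or to DMSO, together with [14C]-acetate at 1 µCi/ml final. After 24 h, lipids were extracted in CHCl3/CH3OH (2:1) for 2 h at 65 °C and given two Folch washes. Extracts were run on TLC in CHCl3/CH3OH/H2O (20:4:0.5), then autoradiographed for 7 days at -80 °C.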

Data set [2] deals with T1, Decaprenylphosphoryl-beta-D-ribose oxidase (Mycobacterium tuberculosis (strain ATCC 25618 / H37Rv)). Briefly: Inhibition of DprE1 in Mycobacterium tuberculosis H37Rv assessed as accumulation of trehalose dimycolates at 10 times MIC measured after 24 hrs in presence of [14C]-acetate by TLC-based autoradiography. Put shortly: as §1
Data set [3] concerns the target T2, Decaprenylphosphoryl-beta-D-ribose oxidase (Mycobacterium smegmatis (strain ATCC 700084 / mc(2)155)) (UniProt A0R607).
T2 sequence (whole entry): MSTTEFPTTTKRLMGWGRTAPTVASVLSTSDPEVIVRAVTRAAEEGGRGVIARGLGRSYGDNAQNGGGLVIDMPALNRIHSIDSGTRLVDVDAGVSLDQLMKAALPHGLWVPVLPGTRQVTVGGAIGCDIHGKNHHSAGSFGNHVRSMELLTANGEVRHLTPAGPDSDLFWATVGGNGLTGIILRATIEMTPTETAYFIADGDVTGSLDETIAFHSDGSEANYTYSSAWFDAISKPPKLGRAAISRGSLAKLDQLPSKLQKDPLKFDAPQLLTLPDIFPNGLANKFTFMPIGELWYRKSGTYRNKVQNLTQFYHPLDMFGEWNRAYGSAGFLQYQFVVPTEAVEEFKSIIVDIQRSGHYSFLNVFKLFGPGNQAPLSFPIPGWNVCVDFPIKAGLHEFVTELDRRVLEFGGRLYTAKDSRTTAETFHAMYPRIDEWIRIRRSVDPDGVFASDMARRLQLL
As to the kind of experiment: Inhibition of DprE1 in Mycolicibacterium smegmatis MC2 155 lysate assessed as reduction in epimerization of P[14C]RPP to DP[14C]A at 70 uM measured after 1.5 hrs in presence of NADH by TLC-based autoradiography. Type of data set: subcellular. Put shortly: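 Cell-free DPA synthesis used a membrane/cell-envelope fraction (430 µg), spun at 100 000 × g, from sonicated M. smegmatis mc2155. The fraction was incubated 1.5 h with 15,000 dpm P[14C]RPP and NADH. BTZ was used at 70 µM and test compounds at 700 µM final, both added from DMSO stocks. Lipids were extracted, 25% was resolved by TLC, and autoradiography ran 8 days at -80 °C.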

Data set [4] can be described thus: Genotoxicity in Salmonella typhimurium TA98 at 30 uM in absence of rat liver S9 fraction by Ames test. Type of data set: toxicity. The settings on record: salmonella enterica subsp. enterica serovar typhimurium, s9, 30 µM. (In general: The Ames test uses bacterial strains that need an amino acid and regain growth without it when mutated back.)
A short description of data set [5]: Genotoxicity in Salmonella typhimurium TA100 at 30 uM in absence of rat liver S9 fraction by Ames test. It is filed as toxicity. The settings on record: salmonella enterica subsp. enterica serovar typhimurium, s9, 30 µM.

The source made the active and inactive calls. The rule behind the calls is not given here.

On to `C[C@H]1COC2(CCN(c3nc(=O)c4cc(C(F)(F)F)cc([N+](=O)[O-])c4s3)CC2)O1`, for which the inhibition entry in data set [1], in data set [2] and in data set [3] was “Active” throughout.

With `O=[N+]([O-])c1ccc2c(c1)Cc1ccccc1-2` [2-NITROFLUORENE], the Activity result in data set [4] was “Toxic”.

Regarding `[N-]=[N+]=[N-].[Na+]` [SODIUM AZIDE], in data set [5], the Activity entry is reported as “Toxic”.
